In general, MIC refers to the smallest concentration in the dilution series that meets the test's criterion for growth inhibition. Low readings indicate inhibition by little substance, high ones a need for much substance.

The structures appear in SMILES notation. Values after ≈ are worked out from the molar mass of the structure shown.

The subject of this experiment is Mycobacterium tuberculosis. In words: Antitubercular activity against Mycobacterium tuberculosis H37Rv ATCC 27294 by microplate alamar blue assay. It is filed as functional. The essentials:
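Resazurin-based (Alamar Blue) colorimetric redox indicator used to assess growth of M. tuberculosis H37Rv. MIC (µg/mL) is taken as the lowest drug concentration that prevents a colour change from blue (no growth) to pink (growth).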
For orientation: Alamar Blue is a resazurin reagent that responds to reducing activity.
Turning to `Cc1c(C(=O)N/N=C/c2ccccc2)nnn1Nc1ccc(Br)cc1`, the MIC was > 100 µg/mL.
Regarding `Cc1c(C(=O)N/N=C/c2ccccc2)nnn1Nc1ccc(F)cc1`, the MIC is > 100 µg/mL.
As to `Cc1c(C(=O)N/N=C/c2ccc(Br)s2)nnn1Nc1ccc(Br)cc1`, the MIC is > 100 µg/mL.
In the case of `Cc1c(C(=O)N/N=C/c2ccc(Br)s2)nnn1Nc1ccc(F)cc1`, the MIC was > 100 µg/mL.
With `Cc1c(C(=O)N/N=C/c2ccco2)nnn1Nc1ccc(Br)cc1` the figure was 25.5 µg/mL (≈ 65.5 µM).
`Cc1c(C(=O)N/N=C/c2ccco2)nnn1Nc1ccc(F)cc1` showed a minimum inhibitory concentration (MIC) of 12.5 µg/mL (≈ 38.1 µM).
On to `Cc1c(C(=O)N/N=C/c2ccc([N+](=O)[O-])o2)nnn1Nc1ccc(Br)cc1`, for which inhibition of growth (MIC) required 6.25 µg/mL (≈ 14.4 µM).
For the compound `Cc1c(C(=O)N/N=C/c2ccc([N+](=O)[O-])o2)nnn1Nc1ccc(F)cc1`, the minimum inhibitory concentration (MIC) was 5 µg/mL (≈ 13.4 µM).
`Cc1c(C(=O)N/N=C/c2ccc([N+](=O)[O-])o2)nnn1Nc1ccccc1` showed an MIC of 2.5 µg/mL (≈ 7.04 µM).
`Cc1c(C(=O)N/N=C/c2ccc(Br)s2)nnn1Nc1ccccc1`: the lowest concentration to inhibit growth (MIC) was 12.5 µg/mL (≈ 30.8 µM).
Take `Cc1c(C(=O)N/N=C/c2ccc([N+](=O)[O-])o2)nnn1Nc1ccc(Cl)cc1`: 5 µg/mL (≈ 12.8 µM) was the least that counted as inhibitory (MIC).
Take `Cc1c(C(=O)N/N=C/c2ccccc2)nnn1Nc1ccc(Cl)cc1`: the MIC was > 100 µg/mL.
As for `Cc1c(C(=O)N/N=C/c2ccccc2)nnn1Nc1ccccc1`, the MIC is > 100 µg/mL.
On to `Cc1c(C(=O)N/N=C/c2ccc(Br)s2)nnn1Nc1ccc(Cl)cc1`, for which the MIC is > 100 µg/mL.
On to `Cc1c(C(=O)N/N=C/c2ccco2)nnn1Nc1ccc(Cl)cc1`, for which the MIC is 12.5 µg/mL (≈ 36.3 µM).
The compound `Cc1c(C(=O)N/N=C/c2ccco2)nnn1Nc1ccccc1` came in with a minimal inhibitory concentration (MIC) of 5 µg/mL (≈ 16.1 µM).
In the case of `CC[C@@H](CO)NCCN[C@@H](CC)CO` [ETHAMBUTOL] it was 2 µg/mL (≈ 9.79 µM).
`CC(C)CCOc1ccc(NC(=S)Nc2ccc(OCCC(C)C)cc2)cc1` [TIOCARLIDE] displayed a minimal inhibitory concentration (MIC) of 2.5 µg/mL (≈ 6.24 µM).
